Data taken from ChEMBL document CHEMBL4177566, “Rational design, synthesis and preliminary antitumor activity evaluation of a chlorambucil derivative with potent DNA/HDAC dual-targeting inhibitory activity” (Bioorg Med Chem Lett, 2017).
Calls of active or inactive are those of the source. The calls are words filed in the database; no cut-off is given here.

Tests used:
A549 = assay: Antiproliferative activity against human A549 cells after 72 hrs by CCK8 assay; format: functional, cell-based; conditions: for IC50: A549, 72 h
How it was run: (§1)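 CCK-8 viability read-out on four human cancer lines (HepG2, A549, HCT116, A375) over a range of concentrations. IC50 is the concentration that reduces viability to 50%. Values are means of three experiments.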

A-375 [1] = assay: Induction of apoptosis in human A375 cells assessed as live cells at 2 uM after 72 hrs by Annexin/propidium iodide staining based flow cytometry (reference value: 86.07%); format: functional
A-375 [2] = assay: Induction of apoptosis in human A375 cells assessed as early apoptotic cells at 2 uM after 72 hrs by Annexin/propidium iodide staining based flow cytometry (reference value: 1.62%); format: functional
A-375 [3] = assay: Induction of apoptosis in human A375 cells assessed as late apoptotic cells at 2 uM after 72 hrs by Annexin/propidium iodide staining based flow cytometry (reference value: 6.95%); format: functional
Homo sapiens = organism: Homo sapiens; assay: Induction of DNA damage in human A375 cells assessed as increase in gammaH2AX level at 16 uM after 48 hrs by high throughput assay relative to control; format: cell-based
How it was run: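 A375 cells were exposed for 48 h at 8 and 16 µM. Histone H2AX phosphorylation (γH2AX, a double-strand-break marker) was detected with the EpiQuik In Situ DNA Damage Assay kit following the maker's protocol. Results are expressed as percent of the untreated control, as mean ± SD (n=3), with a t-test for significance.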

A-375 [4] = assay: Induction of apoptosis in human A375 cells assessed as necrotic cells at 2 uM after 72 hrs by Annexin/propidium iodide staining based flow cytometry (reference value: 1.36%); format: functional
HCT-116 = assay: Antiproliferative activity against human HCT116 cells after 72 hrs by CCK8 assay; format: functional, cell-based; conditions: for IC50: HCT-116, 72 h; how it was run: as §1
A-375 [5] = assay: Anticlonogenic activity against human A375 cells at 2 to 16 uM after 7 days by crystal violet staining based assay; format: functional, cell-based
A-375 [6] = assay: Induction of apoptosis in human A375 cells assessed as necrotic cells at 8 uM after 72 hrs by Annexin/propidium iodide staining based flow cytometry (reference value: 1.36%); format: functional
A-375 [7] = assay: Cell cycle arrest in human A375 cells assessed as accumulation at G0/G1 phase at 8 uM after 72 hrs by propidium iodide staining based flow cytometry (reference value: 83.6%); format: functional
A-375 [8] = assay: Induction of apoptosis in human A375 cells assessed as late apoptotic cells at 8 uM after 72 hrs by Annexin/propidium iodide staining based flow cytometry (reference value: 6.95%); format: functional
A-375 [9] = assay: Induction of apoptosis in human A375 cells assessed as late apoptotic cells at 16 uM after 72 hrs by Annexin/propidium iodide staining based flow cytometry (reference value: 6.95%); format: functional
A-375 [10] = assay: Antiproliferative activity against human A375 cells after 72 hrs by CCK8 assay; format: functional, cell-based; conditions: for IC50: A-375, 72 h; how it was run: as §1
A-375 [11] = assay: Induction of apoptosis in human A375 cells assessed as live cells at 16 uM after 72 hrs by Annexin/propidium iodide staining based flow cytometry (reference value: 86.07%); format: functional
A-375 [12] = assay: Induction of apoptosis in human A375 cells assessed as early apoptotic cells at 8 uM after 72 hrs by Annexin/propidium iodide staining based flow cytometry (reference value: 1.62%); format: functional
A-375 [13] = assay: Cell cycle arrest in human A375 cells assessed as accumulation at S phase at 8 uM after 72 hrs by propidium iodide staining based flow cytometry (reference value: 3.8%); format: functional
A-375 [14] = assay: Cell cycle arrest in human A375 cells assessed as accumulation at G2/M phase at 8 uM after 72 hrs by propidium iodide staining based flow cytometry (reference value: 12.6%); format: functional
A-375 [15] = assay: Induction of apoptosis in human A375 cells assessed as necrotic cells at 16 uM after 72 hrs by Annexin/propidium iodide staining based flow cytometry (reference value: 1.36%); format: functional
A-375 [16] = assay: Induction of apoptosis in human A375 cells assessed as early apoptotic cells at 16 uM after 72 hrs by Annexin/propidium iodide staining based flow cytometry (reference value: 1.62%); format: functional
HepG2 = assay: Antiproliferative activity against human HepG2 cells after 72 hrs by CCK8 assay; format: functional, cell-based; conditions: for IC50: HepG2, 72 h; how it was run: as §1
A-375 [17] = assay: Induction of apoptosis in human A375 cells assessed as live cells at 8 uM after 72 hrs by Annexin/propidium iodide staining based flow cytometry (reference value: 86.07%); format: functional
[18] = biological target: Histone deacetylase (Homo sapiens) (UniProt Q13547+O15379+Q9UBN7+Q92769+Q9UQL6+Q8WUI4+Q9BY41+Q96DB2+P56524+Q9UKV0+Q969S8); assay: Inhibition of HDAC in human HeLa nuclear extract up to 10000 uM preincubated with cells followed by flour de lys-green substrate addition measured after 1 hr by fluorescence assay
A-375 [19] = assay: Induction of apoptosis in human A375 cells after 72 hrs by Annexin/propidium iodide staining based flow cytometry; format: functional, cell-based
[20] = biological target: T1, Protein deacetylase HDAC6 (Homo sapiens, UniProt Q9UBN7); assay: Inhibition of recombinant human His-tagged HDAC6 expressed in baculovirus infected insect cells preincubated with enzyme followed by flour de lys-green substrate addition measured after 1 hr by fluorescence assay
T1 sequence (Q9UBN7 whole entry): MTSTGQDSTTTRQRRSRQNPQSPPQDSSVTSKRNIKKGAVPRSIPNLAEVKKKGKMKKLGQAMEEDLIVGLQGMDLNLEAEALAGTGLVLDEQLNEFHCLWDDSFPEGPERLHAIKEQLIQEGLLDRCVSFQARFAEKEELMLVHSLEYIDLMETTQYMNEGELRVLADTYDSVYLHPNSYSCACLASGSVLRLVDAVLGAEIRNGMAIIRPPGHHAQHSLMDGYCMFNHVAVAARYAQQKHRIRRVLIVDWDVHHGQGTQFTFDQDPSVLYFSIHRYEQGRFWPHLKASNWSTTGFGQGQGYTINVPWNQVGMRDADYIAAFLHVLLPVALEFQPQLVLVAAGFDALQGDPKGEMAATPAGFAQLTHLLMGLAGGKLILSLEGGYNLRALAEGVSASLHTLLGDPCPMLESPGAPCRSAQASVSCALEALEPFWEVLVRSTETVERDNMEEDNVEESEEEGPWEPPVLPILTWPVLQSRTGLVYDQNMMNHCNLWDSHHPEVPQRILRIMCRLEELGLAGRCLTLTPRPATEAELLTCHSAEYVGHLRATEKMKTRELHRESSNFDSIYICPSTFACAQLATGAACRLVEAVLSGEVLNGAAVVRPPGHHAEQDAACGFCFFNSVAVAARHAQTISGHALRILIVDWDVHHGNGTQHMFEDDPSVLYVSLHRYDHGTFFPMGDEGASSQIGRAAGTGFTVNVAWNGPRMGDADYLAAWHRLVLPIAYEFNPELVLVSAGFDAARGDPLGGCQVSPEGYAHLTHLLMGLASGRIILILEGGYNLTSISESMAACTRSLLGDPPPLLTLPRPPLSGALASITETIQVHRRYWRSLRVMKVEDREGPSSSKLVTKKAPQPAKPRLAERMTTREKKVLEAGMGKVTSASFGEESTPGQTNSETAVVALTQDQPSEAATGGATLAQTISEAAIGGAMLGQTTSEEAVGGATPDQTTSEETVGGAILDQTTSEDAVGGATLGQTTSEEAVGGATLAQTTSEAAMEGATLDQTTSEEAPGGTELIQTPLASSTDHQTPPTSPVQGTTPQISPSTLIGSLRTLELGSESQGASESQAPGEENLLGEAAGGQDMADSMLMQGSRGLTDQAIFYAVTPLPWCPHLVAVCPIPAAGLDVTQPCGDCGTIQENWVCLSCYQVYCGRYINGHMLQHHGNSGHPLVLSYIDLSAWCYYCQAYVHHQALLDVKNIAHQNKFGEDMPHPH

Histone deacetylase 1 = Histone deacetylase 1 (Homo sapiens, UniProt Q13547); assay: Inhibition of recombinant human HDAC1 (482 residues) expressed in baculovirus infected insect cells preincubated with enzyme followed by flour de lys-green substrate addition measured after 1 hr by fluorescence assay
Histone deacetylase 2 = Histone deacetylase 2 (Homo sapiens, UniProt Q92769); assay: Inhibition of recombinant human HDAC2 preincubated with enzyme followed by flour de lys-green substrate addition measured after 1 hr by fluorescence assay
A-375 [21] = assay: Anticlonogenic activity against human A375 cells after 7 days by crystal violet staining based assay; format: functional, cell-based

Histone deacetylase 2, sequence (Q92769 whole entry): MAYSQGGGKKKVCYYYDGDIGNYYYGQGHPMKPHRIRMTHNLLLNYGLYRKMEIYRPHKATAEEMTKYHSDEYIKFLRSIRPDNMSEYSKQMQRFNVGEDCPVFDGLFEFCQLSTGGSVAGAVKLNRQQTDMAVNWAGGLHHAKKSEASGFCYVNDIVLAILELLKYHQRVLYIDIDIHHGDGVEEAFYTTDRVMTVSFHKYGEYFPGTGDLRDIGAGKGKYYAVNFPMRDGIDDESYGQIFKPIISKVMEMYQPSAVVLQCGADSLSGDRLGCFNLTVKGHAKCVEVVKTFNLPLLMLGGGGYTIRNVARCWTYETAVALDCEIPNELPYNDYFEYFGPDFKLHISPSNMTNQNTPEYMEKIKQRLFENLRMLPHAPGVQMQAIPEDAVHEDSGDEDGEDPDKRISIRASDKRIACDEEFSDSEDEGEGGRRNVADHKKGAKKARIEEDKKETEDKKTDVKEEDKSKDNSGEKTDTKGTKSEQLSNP
Histone deacetylase 1, sequence (Q13547 whole entry): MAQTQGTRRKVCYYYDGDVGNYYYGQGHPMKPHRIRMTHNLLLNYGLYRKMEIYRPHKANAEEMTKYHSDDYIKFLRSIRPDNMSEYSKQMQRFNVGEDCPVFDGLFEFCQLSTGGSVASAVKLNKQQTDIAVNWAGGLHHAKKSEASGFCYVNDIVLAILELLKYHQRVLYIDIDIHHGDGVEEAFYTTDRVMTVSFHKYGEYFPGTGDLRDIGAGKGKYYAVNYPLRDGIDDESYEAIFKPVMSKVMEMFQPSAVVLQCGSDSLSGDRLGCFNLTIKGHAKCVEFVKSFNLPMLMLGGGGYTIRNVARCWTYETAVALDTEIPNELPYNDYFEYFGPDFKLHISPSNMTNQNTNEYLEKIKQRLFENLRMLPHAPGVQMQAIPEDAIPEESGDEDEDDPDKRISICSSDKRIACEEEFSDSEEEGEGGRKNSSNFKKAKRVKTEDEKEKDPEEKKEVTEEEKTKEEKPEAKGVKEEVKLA

Compound	IC50 (A549)	Activity (A-375 [1])	Activity (A-375 [2])	Activity (A-375 [3])	Activity (Homo sapiens)	Activity (A-375 [4])	IC50 (HCT-116)	Activity (A-375 [6])	Activity (A-375 [7])	Activity (A-375 [8])	Activity (A-375 [9])	IC50 (A-375 [10])	Activity (A-375 [11])	Activity (A-375 [12])	Activity (A-375 [13])	Activity (A-375 [14])	Activity (A-375 [15])	Activity (A-375 [16])	IC50 (HepG2)	Activity (A-375 [17])	further results
O=C(O)CCCc1ccc(N(CCCl)CCCl)cc1 [CHLORAMBUCIL]	22.2 µM	90.07%	1.62%	6.95%	129%	1.36%	57.6 µM	2.34%	47%	8.41%	18.21%	69.2 µM	71.14%	2.11%	5.4%	47.6%	6.44%	4.21%	112 µM	87.14%	Activity (A-375 [5]): Active
O=C(CCCCCCC(=O)Nc1ccc(N(CCCl)CCCl)cc1)NO	4.4 µM	84.36%	3.31%	10.26%	224%	2.07%	3.2 µM	3.27%	27.7%	29.95%	53.54%	6.2 µM	30.42%	16.02%	5.8%	66.5%	2.75%	13.29%	6.1 µM	50.76%	Activity (A549): Dose-dependent effect; inhibition [18]: Active; Activity (A-375 [19]): Dose-dependent effect; Activity (HCT-116): Dose-dependent effect; Activity (A-375 [10]): Dose-dependent effect; IC50 [20]: 0.62 µM; IC50 (Histone deacetylase 1): 0.27 µM; IC50 (Histone deacetylase 2): 0.24 µM; Activity (HepG2): Dose-dependent effect; Activity (A-375 [21]): Dose-dependent effect
